Data reported in ChEMBL document CHEMBL3792365, “Dioxol and dihydrodioxin analogs of 2- and 3-phenylacetonitriles as potent anti-cancer agents with nanomolar activity against a variety of human cancer cells” (2016).

Experiments:
Format in all cases: functional
[1] = Growth inhibition of human PC3 cells after 48 hrs by sulforhodamine B assay; details: PC-3, 48 h
Procedure, shortened: (§1)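 Five-dose concentration series run across a panel of 60 human tumour cell lines. GI50 is taken as the drug concentration giving a 50% reduction in net protein increase relative to untreated control cells.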

[2] = test system: MCF7; assay: Growth inhibition of human MCF7 cells after 48 hrs by sulforhodamine B assay; details: MCF7, 48 h
Procedure, shortened: (§2)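 Five-dose testing against a 60-line human tumor cell panel. GI50 is the drug concentration giving a 50% reduction in net protein increase relative to untreated control cells.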

[3] = Growth inhibition of human HOP92 cells at 10 uM after 48 hrs by sulforhodamine B assay; details: HOP-92, 48 h, values are per cent of control
[4] = test system: SR; assay: Growth inhibition of human SR cells after 48 hrs by sulforhodamine B assay; procedure, shortened: as §1
[5] = test system: MCF7; assay: Growth inhibition of human MCF7 cells at 10 uM after 48 hrs by sulforhodamine B assay; details: MCF7, 48 h, values are per cent of control
[6] = test system: NCI-H23; assay: Growth inhibition of human NCI-H23 cells after 48 hrs by sulforhodamine B assay; details: NCI-H23, 48 h; procedure, shortened: as §1
[7] = test system: CCRF-CEM; assay: Growth inhibition of human CCRF-CEM cells at 10 uM after 48 hrs by sulforhodamine B assay; details: values are per cent of control
[8] = Growth inhibition of human RPMI8226 cells at 10 uM after 48 hrs by sulforhodamine B assay; details: RPMI-8226, 48 h, values are per cent of control
[9] = Growth inhibition of human SKOV3 cells after 48 hrs by sulforhodamine B assay; details: SK-OV-3, 48 h; procedure, shortened: as §1
[10] = test system: MDA-MB-468; assay: Growth inhibition of human MDA-MB-468 cells at 10 uM after 48 hrs by sulforhodamine B assay; details: MDA-MB-468, 48 h, values are per cent of control
[11] = Growth inhibition of human MOLT4 cells at 10 uM after 48 hrs by sulforhodamine B assay; details: MOLT-4, 48 h, values are per cent of control
[12] = Growth inhibition of human SNB19 cells at 10 uM after 48 hrs by sulforhodamine B assay; details: SNB-19, 48 h, values are per cent of control
[13] = Growth inhibition of human PC3 cells at 10 uM after 48 hrs by sulforhodamine B assay; details: PC-3, 48 h, values are per cent of control
[14] = Growth inhibition of human Caki1 cells after 48 hrs by sulforhodamine B assay; details: CAKI-1, 48 h; procedure, shortened: as §2
[15] = test system: MDA-MB-231; assay: Growth inhibition of human MDA-MB-231 cells after 48 hrs by sulforhodamine B assay; details: MDA-MB-231, 48 h; procedure, shortened: as §2
[16] = Growth inhibition of human UACC257 cells at 10 uM after 48 hrs by sulforhodamine B assay; details: UACC-257, 48 h, values are per cent of control
[17] = test system: U-251; assay: Growth inhibition of human U251 cells at 10 uM after 48 hrs by sulforhodamine B assay; details: U-251, 48 h, values are per cent of control
[18] = Growth inhibition of human SF539 cells after 48 hrs by sulforhodamine B assay; details: SF-539, 48 h; procedure, shortened: as §1
[19] = Growth inhibition of human HOP92 cells after 48 hrs by sulforhodamine B assay; details: HOP-92, 48 h; procedure, shortened: as §2
[20] = Growth inhibition of human NCI-ADR-RES cells after 48 hrs by sulforhodamine B assay; procedure, shortened: as §1
[21] = Growth inhibition of human BT549 cells at 10 uM after 48 hrs by sulforhodamine B assay; details: BT-549, 48 h, values are per cent of control
[22] = Growth inhibition of human UO31 cells after 48 hrs by sulforhodamine B assay; details: UO-31, 48 h
Procedure, shortened: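 Five-dose testing across the 60-line human tumour cell panel. GI50 is the drug concentration that gives a 50% reduction in net protein increase relative to control cells.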

[23] = test system: KM12; assay: Growth inhibition of human KM12 cells at 10 uM after 48 hrs by sulforhodamine B assay; details: KM12, 48 h, values are per cent of control
[24] = test system: MDA-MB-435; assay: Growth inhibition of human MDA-MB-435 cells after 48 hrs by sulforhodamine B assay; details: MDA-MB-435, 48 h; procedure, shortened: as §2
[25] = test system: KM12; assay: Growth inhibition of human KM12 cells after 48 hrs by sulforhodamine B assay; details: KM12, 48 h; procedure, shortened: as §2
[26] = test system: Malme-3M; assay: Growth inhibition of human MALME-3M cells at 10 uM after 48 hrs by sulforhodamine B assay; details: values are per cent of control
[27] = Growth inhibition of human DU145 cells after 48 hrs by sulforhodamine B assay; details: DU-145, 48 h; procedure, shortened: as §2
[28] = test system: SR; assay: Growth inhibition of human SR cells at 10 uM after 48 hrs by sulforhodamine B assay; details: values are per cent of control
[29] = Growth inhibition of human HOP62 cells at 10 uM after 48 hrs by sulforhodamine B assay; details: HOP-62, 48 h, values are per cent of control
[30] = Growth inhibition of human HOP62 cells after 48 hrs by sulforhodamine B assay; details: HOP-62, 48 h; procedure, shortened: as §2
[31] = test system: NCI-H226; assay: Growth inhibition of human NCI-H226 cells at 10 uM after 48 hrs by sulforhodamine B assay; details: NCI-H226, 48 h, values are per cent of control
[32] = test system: SK-MEL-5; assay: Growth inhibition of human SK-MEL-5 cells after 48 hrs by sulforhodamine B assay; details: SK-MEL-5, 48 h; procedure, shortened: as §1
[33] = Growth inhibition of human HL-60(TB) cells after 48 hrs by sulforhodamine B assay; details: HL-60, 48 h
Procedure, shortened: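 Five-dose study across the 60-cell human tumour panel. GI50 is the drug concentration giving a 50% reduction in net protein increase relative to control cells.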

[34] = Growth inhibition of human HL-60(TB) cells at 10 uM after 48 hrs by sulforhodamine B assay; details: HL-60, 48 h, values are per cent of control
[35] = Growth inhibition of human Hs 578T cells after 48 hrs by sulforhodamine B assay; procedure, shortened: as §2
[36] = Growth inhibition of human HCC2998 cells after 48 hrs by sulforhodamine B assay; details: HCC 2998, 48 h; procedure, shortened: as §2
[37] = test system: U-251; assay: Growth inhibition of human U251 cells after 48 hrs by sulforhodamine B assay; details: U-251, 48 h; procedure, shortened: as §1
[38] = test system: MDA-MB-435; assay: Growth inhibition of human MDA-MB-435 cells at 10 uM after 48 hrs by sulforhodamine B assay; details: MDA-MB-435, 48 h, values are per cent of control
[39] = test system: NCI-H522; assay: Growth inhibition of human NCI-H522 cells after 48 hrs by sulforhodamine B assay; details: NCI-H522, 48 h; procedure, shortened: as §1
[40] = Growth inhibition of human SF268 cells after 48 hrs by sulforhodamine B assay; details: SF-268, 48 h; procedure, shortened: as §1
[41] = Growth inhibition of human HCT15 cells after 48 hrs by sulforhodamine B assay; details: HCT-15, 48 h; procedure, shortened: as §2
[42] = Growth inhibition of human SW620 cells after 48 hrs by sulforhodamine B assay; details: SW-620, 48 h; procedure, shortened: as §1

COc1ccc(/C(C#N)=C/c2ccc3c(c2)OCCO3)cc1OC
GI50 [1]: 4.57 µM | GI50 [2]: 0.86 µM | growth, % of control at 10 µM [3]: 39.3% | GI50 [4]: 0.93 µM | growth, % of control at 10 µM [5]: 20.1% | GI50 [6]: 6.61 µM | growth, % of control at 10 µM [7]: 6.4% | growth, % of control at 10 µM [8]: 57.1% | GI50 [9]: 3.24 µM | growth, % of control at 10 µM [10]: -11.4% | growth, % of control at 10 µM [11]: 19.6% | growth, % of control at 10 µM [12]: 53.2% | growth, % of control at 10 µM [13]: 21.3% | GI50 [14]: 2.92 µM | GI50 [15]: 4.69 µM | growth, % of control at 10 µM [16]: 66.7% | growth, % of control at 10 µM [17]: 19.9% | GI50 [18]: 2.56 µM | GI50 [19]: 9.64 µM | GI50 [20]: 1.52 µM | growth, % of control at 10 µM [21]: 19.2% | GI50 [22]: 5.01 µM | growth, % of control at 10 µM [23]: 30.6% | GI50 [24]: 0.26 µM | GI50 [25]: 1.59 µM | growth, % of control at 10 µM [26]: 51.8% | GI50 [27]: 4.69 µM | growth, % of control at 10 µM [28]: 1.8% | growth, % of control at 10 µM [29]: 36.9% | GI50 [30]: 2.98 µM | growth, % of control at 10 µM [31]: 71.1% | GI50 [32]: 0.84 µM | GI50 [33]: 2.07 µM | growth, % of control at 10 µM [34]: -15.7% | GI50 [35]: 5.56 µM | GI50 [36]: 8.85 µM | GI50 [37]: 3.97 µM | growth, % of control at 10 µM [38]: -17.6% | GI50 [39]: 2.8 µM | GI50 [40]: 5.38 µM | GI50 [41]: 0.73 µM | GI50 [42]: 1.04 µM
